Calls of active or inactive are those of the source. No cut-off for these calls is given here.
Experiments:
[1] = tested on: Human immunodeficiency virus 1; assay: Antiviral activity against multidrug-resistant HIV1 with protease V82A, M46I, F53L, V77I, L24I, L63P mutation in human SupT1 cells assessed as inhibition of viral replication measured at 6 days postinfection by p24 ELISA assay; type: functional, organism-based; conditions: Human immunodeficiency virus 1, SUP-T1, 144 h
Procedure, shortened: (§1)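 SupT1 cells (RPMI 1640, 10% FCS, 2mM L-glutamine, penicillin/streptomycin) infected with 10–100ng/mL p24 of virus at 37°C, washed, then cultured ± inhibitor at 1–4000 nM. Supernatant sampled every second day with media and inhibitor replenished. p24 measured by ELISA at 6 days post-infection, expressed as percentage of untreated cells; EC50 by nonlinear regression.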

[2] = tested on: Human immunodeficiency virus 1; assay: Antiviral activity against multidrug-resistant HIV1 with protease V82A, M46I, F53L, V77I, L24I, L63P mutation in human SupT1 cells assessed as viral LTR-driven luciferase activity using TZM-bl cells; type: functional, organism-based; conditions: Human immunodeficiency virus 1, SUP-T1
Procedure, shortened: (§2)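 SupT1 cells infected at MOI 0.001–0.005 and cultured with inhibitor at 1–4000 nM. On day 5–6, cell-free supernatant transferred to 10^4 TZM-bl cells carrying an HIV-1 LTR-driven luciferase reporter. Luciferase read by luminescence after 48 h. EC50 from nonlinear regression.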

[3] = tested on: Human immunodeficiency virus 1; assay: Antiviral activity against multidrug-resistant HIV1 with protease V82A, M46I, […], V77I, L24I, L63P mutation in human SubT1 cells assessed as inhibition of viral replication at 250 nM measured at 6 days postinfection by p24 ELISA assay relative to control; type: functional
Procedure, shortened: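 SupT1 cells (RPMI 1640, 10% fetal calf serum, 2mM L-glutamine, penicillin/streptomycin) infected with 10–100ng/mL p24 of SupT1-grown virus at 37°C, washed, then resuspended in medium with or without inhibitor (1–4000 nM range). Supernatant sampled every second day with medium and inhibitor replenished. p24 quantified by ELISA 6 days post infection, expressed as percentage of untreated cells.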

[4] = tested on: Human immunodeficiency virus 1; assay: Antiviral activity against wild type HIV1 in human SupT1 cells assessed as viral LTR-driven luciferase activity using TZM-bl cells; type: functional, organism-based; conditions: Human immunodeficiency virus 1, SUP-T1; procedure, shortened: as §2
[5] = target: Protease (Human immunodeficiency virus 1, UniProt Q9YQ12); assay: Inhibition of wild type HIV1 protease
Procedure, shortened: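 Purified HIV-1 protease (expression and purification described in earlier work) is preincubated with inhibitor in 25mM MES pH 5.6, 200mM NaCl, 5% glycerol, 1mM DTT in a prewarmed plate. Final concentrations: 25nM protease, 30µM fluorogenic anthranilyl substrate H-2992, 0.001–600µM inhibitor. Cleavage is read as fluorescence intensity. IC50 comes from nonlinear regression of initial velocities against inhibitor concentration, and Ki is calculated with the Cheng-Prusoff equation.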

[6] = Inhibition of multidrug-resistant HIV1 protease with V82A, M46I, F53L, V77I, L24I, L63P mutation; design: species or system Human immunodeficiency virus 1
Procedure, shortened: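 Fluorogenic cleavage assay with purified protease in 25mM MES pH 5.6, 200mM NaCl, 5% glycerol, 1mM DTT. Final concentrations 25nM enzyme, 30μM anthranilyl substrate H-2992, inhibitor 0.001–600μM. Reaction started by adding substrate in a prewarmed plate, read by fluorescence. IC50 by nonlinear regression of initial velocities; Ki from Cheng-Prusoff.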

[7] = tested on: Human immunodeficiency virus 1; assay: Antiviral activity against wild type HIV1 in human SubT1 cells assessed as inhibition of viral replication at 250 nM measured at 6 days postinfection by p24 ELISA assay; type: functional, organism-based
Procedure, shortened: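 SupT1 cells (RPMI 1640, 10% fetal calf serum) were infected with wild-type HIV-1 (10–100ng/mL p24) at 37°C, washed, then cultured with inhibitor at 1–4000 nM. Every second day supernatant was sampled and medium plus inhibitor replaced. p24 was measured by ELISA 6 days post-infection and expressed as a percentage of untreated cells (relative p24).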

[8] = tested on: Human immunodeficiency virus 1; assay: Antiviral activity against wild type HIV1 in human SupT1 cells assessed as inhibition of viral replication measured at 6 days postinfection by p24 ELISA assay; type: functional, organism-based; conditions: Human immunodeficiency virus 1, SUP-T1, 144 h; procedure, shortened: as §1

Protease, sequence (Q9YQ12 whole entry): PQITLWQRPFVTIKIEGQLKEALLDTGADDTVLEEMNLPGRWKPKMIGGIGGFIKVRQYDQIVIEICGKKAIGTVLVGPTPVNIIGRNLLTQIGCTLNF

SMILES | EC50 [1] [nM] | EC50 [2] [nM] | fold change (FC) [3] | EC50 [4] [nM] | IC50 [5] [nM] | Ki [5] [nM] | IC50 [6] [nM] | Ki [6] [nM] | Activity [7] | EC50 [8] [nM]
COc1ccc(S(=O)(=O)N(CC(C)C)C[C@@H](O)[C@H](Cc2ccccc2)n2cc(COC(=O)N[C@H]3c4ccccc4C[C@H]3O)nn2)cc1 | 55 | 260 | 20 | 86 | 6 | 2.7 | 15.7 | 7.1 | Active | 30
CC(C)[C@H](NC(=O)[C@H](C)NC(=O)OCc1ccccc1)C(=O)N[C@@H](Cc1ccccc1)[C@@H](O)[C@H](O)[C@H](Cc1ccccc1)NC(=O)[C@@H](NC(=O)[C@H](C)NC(=O)OCc1ccccc1)C(C)C | – | – | – | 92 | – | – | – | – | – | 46

From ChEMBL document CHEMBL1140174, “A copper(I)-catalyzed 1,2,3-triazole azide-alkyne click compound is a potent inhibitor of a multidrug-resistant HIV-1 protease variant” (J Med Chem, 2008)
